# Source: PubChem BioAssay
# Calls of active or inactive are those of the source.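 The calls were made as follows, unless noted: active = Her2 level under about 52% in both replicate screens, with viability over 70% of control (limit read from the data); inconclusive = Her2 under the limit in one screen only, or viability under 70%; inactive = Her2 level above the set limit.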
# Key:
# [1] = Her2 expression decrease, cell viability multiplex – SKBR3 breast tumor cells, AlphaScreen, ATP viability, primary screen (AID 461); conditions: SKBR3 Her2 protein level, 18-24 h, measured here: SKBR3 viability, ATP luminescence, at 10 µM;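 as to Her2 level: lower value means less Her2 protein in the cells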;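 as to viability: percent of carrier control wells set as 100% viability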
# [2] = target: Receptor tyrosine-protein kinase erbB-2 (Homo sapiens) (UniProt P04626); experiment: as above; conditions: 18-24 h, at 10 µM, stronger effect = lower value
# [3] = reduced viability of SK-BR-3 breast cancer cells – cell-based, 24 h, human, pilot screen (AID 572;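 active = viability at or below 10% of carrier control in both of two separate runs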;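 also: compound exposure lasted between 18 and 24 h rather than exactly 24 h; 100% = carrier-treated control wells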); conditions: SK-BR-3 viability, CellTiter-Glo luminescence, at 10 µM, stronger effect = lower value
# [4] = HUVEC growth inhibition – cell-based, human, primary screen (AID 575;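 active = viability at or below 30% in both replicate assays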;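 also: 100% = median of untreated cell wells with 0.1% DMSO on each plate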); conditions: HUVEC proliferation, CellTiter-Glo luminescence, 72 h; at 10 µM; stronger effect = lower value
# In short: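 system = HUVEC primary cells | amount = 1250 cells/well | buffer or medium = supplemented EBM, 2% fetal bovine serum | dosing = single-point 10 µM, DMSO 0.1% final | times = 72 h compound incubation | detection = CTG luminescence | read-out = % viability relative to median vehicle-well signal on each plate | control set = vehicle and MePR control wells | format = collagen-coated 384-well format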
# [5] = H69AR cell proliferation blockers – human, duplicate replicates, primary screen (AID 580;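 active = viability at or under a set limit in both replicates, limit being median viability minus 3 SD, cut at about 48% in these data, passing the limit was not always enough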;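 also: 100% = mean luminescence of untreated wells and 0% = no signal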); conditions: H69AR lung tumor cells viability, ATP luminescence, 72 h; at 10 µM; stronger effect = lower value
# [6] = MRP1 drug-resistance reversers in H69AR cells – cell-based, doxorubicin co-treatment, pilot screen (AID 601;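 active = viability loss from added drug above about 55%, and viability with drug at most 40%, in both replicates, limit read from the data, passing the limit was not always enough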); conditions: CellTiter-Glo, 72 h, at 10 µM; for differential viability (reversal): stronger effect = higher value
# [7] = yeast transport mutant growth inhibition pilot in 384-well plates, post-Golgi transport modulator project (AID 636; in the data active = inhibition above about 31%); conditions: absorbance 615 nm, about 18 h, stronger effect = higher value
# [8] = growth suppression of yeast trafficking mutant, preliminary HTS, modulators of trafficking downstream of Golgi apparatus project, 1536-format plate, OD 615 nm (AID 637; in the data active = inhibition above about 30%); conditions: yeast transport mutant growth, absorbance 615 nm, 18 h; stronger effect = higher value
# [9] = H69AR cells + 2 uM doxorubicin, measured here: viability with 2 uM doxorubicin, stronger effect = lower value
# [10] = H69AR cells, compound alone cytotoxicity
# Receptor tyrosine-protein kinase erbB-2 (Homo sapiens), sequence (P04626 whole entry, looked up): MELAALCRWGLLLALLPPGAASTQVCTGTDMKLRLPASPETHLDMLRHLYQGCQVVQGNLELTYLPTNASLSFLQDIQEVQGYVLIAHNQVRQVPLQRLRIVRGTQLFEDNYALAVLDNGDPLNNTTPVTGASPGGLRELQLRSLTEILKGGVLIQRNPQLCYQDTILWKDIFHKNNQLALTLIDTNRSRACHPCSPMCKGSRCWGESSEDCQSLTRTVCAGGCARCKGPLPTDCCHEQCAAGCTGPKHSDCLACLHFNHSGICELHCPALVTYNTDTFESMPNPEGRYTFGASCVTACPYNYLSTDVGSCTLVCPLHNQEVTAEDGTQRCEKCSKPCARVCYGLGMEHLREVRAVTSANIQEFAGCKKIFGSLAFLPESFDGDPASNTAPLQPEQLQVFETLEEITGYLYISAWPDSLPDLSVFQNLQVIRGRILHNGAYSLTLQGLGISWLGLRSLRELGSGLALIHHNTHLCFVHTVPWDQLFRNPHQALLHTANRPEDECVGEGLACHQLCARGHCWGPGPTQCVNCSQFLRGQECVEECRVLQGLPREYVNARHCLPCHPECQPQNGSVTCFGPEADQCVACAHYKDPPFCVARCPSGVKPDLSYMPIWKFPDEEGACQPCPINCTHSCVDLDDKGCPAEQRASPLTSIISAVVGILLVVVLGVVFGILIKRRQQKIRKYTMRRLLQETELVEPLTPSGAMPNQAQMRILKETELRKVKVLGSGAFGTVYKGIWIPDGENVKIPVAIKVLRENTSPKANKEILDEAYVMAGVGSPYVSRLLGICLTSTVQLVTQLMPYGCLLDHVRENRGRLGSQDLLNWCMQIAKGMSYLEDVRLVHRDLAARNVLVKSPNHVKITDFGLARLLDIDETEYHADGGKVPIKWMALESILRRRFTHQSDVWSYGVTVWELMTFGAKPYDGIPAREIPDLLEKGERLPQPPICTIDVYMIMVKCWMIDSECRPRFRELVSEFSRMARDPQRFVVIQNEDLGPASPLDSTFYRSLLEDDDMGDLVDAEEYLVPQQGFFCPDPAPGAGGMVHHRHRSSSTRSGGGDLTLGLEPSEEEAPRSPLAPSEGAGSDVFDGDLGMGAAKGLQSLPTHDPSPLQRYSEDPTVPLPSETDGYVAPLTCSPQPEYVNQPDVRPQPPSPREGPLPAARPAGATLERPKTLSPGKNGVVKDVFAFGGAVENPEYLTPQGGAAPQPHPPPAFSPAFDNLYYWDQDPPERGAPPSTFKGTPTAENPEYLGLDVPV
Compound,viability [1],Her2 level [2],viability [3],viability [4],viability [5],differential viability (reversal) ([6]; H69AR cells + 2 uM doxorubicin),"viability [6, 9]","viability [6, 10]",inhibition [7],inhibition [8]
O=C(Nc1ccc2snnc2c1)N1CCSCC1,108%,104% (inactive),108% (inactive),103% (inactive),98.9% (inactive),2.63% (inactive),96.2%,98.9%,0.77% (inactive),-0.5% (inactive)
CCn1c(SCC(=O)c2ccc(OC)cc2)nnc1C(C)NC(=O)c1ccc(OC)cc1 (stereo not given),93%,106% (inactive),93% (inactive),85.7% (inactive),88.2% (inactive),-3.72% (inactive),91.9%,88.2%,-1.2% (inactive),-8.41% (inactive)
O=c1c2nnn(Cc3ccc(Cl)cc3)c2ncn1Cc1ccc(F)cc1,124%,89.5% (inactive),124% (inactive),65.6% (inactive),94.6% (inactive),7.53% (inactive),87.1%,94.6%,-9.86% (inactive),1.75% (inactive)
COc1ccc(Cl)c(NCCC(=O)O)c1,88%,107% (inactive),88% (inactive),98.6% (inactive),95.6% (inactive),7.1% (inactive),88.5%,95.6%,-1.37% (inactive),9.37% (inactive)
CC(C(=O)N1CCCCC1)n1ncn2cccc2c1=O (stereo not given),93.5%,93.5% (inactive),93.5% (inactive),94.2% (inactive),102% (inactive),17.3% (inactive),85.1%,102%,-1.58% (inactive),-2.91% (inactive)
Oc1ccc2cccnc2c1,94.5%,108% (inactive),94.5% (inactive),107% (inactive),106% (inactive),5.68% (inactive),100%,106%,-4.8% (inactive),-8.41% (inactive)
C=CCn1cnc2c(NCc3ccccc3)ncnc21,85.5%,94% (inactive),85.5% (inactive),96.9% (inactive),97.1% (inactive),-3.4% (inactive),100%,97.1%,1.71% (inactive),-7.9% (inactive)
CCCCn1nnnc1SCC(=O)N1CCN(C(=O)c2ccco2)CC1,116%,100% (inactive),116% (inactive),111% (inactive),93.6% (inactive),7.26% (inactive),86.3%,93.6%,-6.71% (inactive),1.75% (inactive)
COc1ccc(N=c2scc(-c3ccc(S(=O)(=O)N4CCOCC4)cc3)n2CCCO)cc1,85.5%,80.5% (inactive),85.5% (inactive),96.4% (inactive),72.8% (inactive),37.2% (inactive),35.6%,72.8%,1.67% (inactive),-8.5% (inactive)
Cc1cc(C)nc(SCc2nnc(SCc3ccccc3Cl)o2)n1,80%,78.5% (inactive),80% (inactive),93.8% (inactive),79.5% (inactive),-1.99% (inactive),81.5%,79.5%,-3.29% (inactive),1.82% (inactive)
COc1ccc(C)cc1NC(=O)CN(Cc1nnc(-c2ccc(Cl)cc2)o1)C1CCCC1,89%,89.5% (inactive),89% (inactive),84.5% (inactive),4.7% (active),-33.9% (inactive),38.6%,4.7%,-4.73% (inactive),-2.95% (inactive)
Cc1cc(C(=O)N2CCN(C/C=C/c3ccccc3)CC2)no1,92.5%,97.5% (inactive),92.5% (inactive),93.8% (inactive),93.2% (inactive),0.745% (inactive),92.5%,93.2%,-4.05% (inactive),2.62% (inactive)
CCOC(=O)C1(C)NC(c2ccc(OC)c(OC)c2)C2C(=O)N(CC)C(=O)C21 (stereo not given),96.5%,106% (inactive),96.5% (inactive),89.2% (inactive),101% (inactive),7.14% (inactive),93.8%,101%,-0.41% (inactive),-1.27% (inactive)
CC1CCCCC1NC(=O)Cn1nnc(-c2ccc(Cl)cc2)n1 (stereo not given),86%,92.5% (inactive),86% (inactive),72.7% (inactive),91.9% (inactive),14.6% (inactive),77.3%,91.9%,-1.3% (inactive),-5.4% (inactive)
Cc1sc2ncnc(OCC(=O)N3CCN(S(=O)(=O)c4ccc(Cl)cc4)CC3)c2c1C,92.5%,86% (inactive),92.5% (inactive),89.2% (inactive),84.8% (inactive),0.87% (inactive),84%,84.8%,0.53% (inactive),-0.91% (inactive)
Cn1c(SCC(N)=O)nnc1C1CCN(S(=O)(=O)c2ccccc2C(F)(F)F)CC1,114%,97.5% (inactive),114% (inactive),112% (inactive),104% (inactive),7.31% (inactive),96.5%,104%,-7.03% (inactive),-0.33% (inactive)
O=C(CSc1nnnn1C1CCCC1)Nc1cccc(NC(=O)c2ccco2)c1,91.5%,98.5% (inactive),91.5% (inactive),96.7% (inactive),110% (inactive),13.4% (inactive),97%,110%,-0.39% (inactive),-2.17% (inactive)
O=C(NCc1cccs1)C1CCN(S(=O)(=O)c2cccs2)CC1,103%,89% (inactive),103% (inactive),89.8% (inactive),102% (inactive),26.9% (inactive),74.6%,102%,-5.19% (inactive),-4.29% (inactive)
O=C1CC(N2CCC(C(=O)N3CCCCC3)CC2)C(=O)N1 (stereo not given),110%,91.5% (inactive),110% (inactive),94.4% (inactive),96.9% (inactive),10% (inactive),86.8%,96.9%,-2.63% (inactive),3.71% (inactive)
Cc1cc(O)c(C2(C(F)(F)F)NCCNC2=O)cc1C (stereo not given),100%,96% (inactive),100% (inactive),99.5% (inactive),98.8% (inactive),7.08% (inactive),91.7%,98.8%,-4.61% (inactive),-0.32% (inactive)
Cc1ccc(C)c(S(=O)(=O)NCc2cccnc2)c1,92%,87.5% (inactive),92% (inactive),108% (inactive),92.8% (inactive),1.22% (inactive),91.5%,92.8%,-5.33% (inactive),-6.19% (inactive)
COc1ccc(S(=O)(=O)NCC(=O)N(CC(=O)NCC2CCCO2)c2ccccc2C)cc1 (stereo not given),123%,82% (inactive),123% (inactive),107% (inactive),83.4% (inactive),7.01% (inactive),76.4%,83.4%,-3.73% (inactive),-0.32% (inactive)
COCCOC(=O)/C=C1/NC(=O)CS1,96.5%,94.5% (inactive),96.5% (inactive),106% (inactive),93.8% (inactive),4.28% (inactive),89.6%,93.8%,-5.6% (inactive),1.48% (inactive)
O=C(NCCN1CCOCC1)C1CC(=O)N(c2ccc(F)c(Cl)c2)C1 (stereo not given),124%,111% (inactive),124% (inactive),100% (inactive),98.2% (inactive),3.27% (inactive),94.9%,98.2%,-1.18% (inactive),-4.03% (inactive)
O=C1N(CCCCN2C(=O)C3(OCCO3)c3ccccc32)c2ccccc2C12OCCO2,100%,84.5% (inactive),100% (inactive),73.2% (inactive),84.9% (inactive),11.1% (inactive),73.7%,84.9%,-0.39% (inactive),11.5% (inactive)
CC(O)c1n(C)c(Cl)c[n+]1C (stereo not given),114%,95% (inactive),114% (inactive),109% (inactive),103% (inactive),-3.03% (inactive),106%,103%,-0.66% (inactive),6.39% (inactive)
O=C(NCC(F)(F)F)N1CCOCC1,96%,85.5% (inactive),96% (inactive),89.5% (inactive),100% (inactive),8.42% (inactive),91.8%,100%,-6.71% (inactive),-6.19% (inactive)
CCC(=O)c1ccc(OCC(O)CN2CCN(S(=O)(=O)N3CCCCC3)CC2)cc1 (stereo not given),91%,82% (inactive),91% (inactive),105% (inactive),110% (inactive),18.1% (inactive),92.2%,110%,-3.33% (inactive),3.44% (inactive)
c1ccc2c(c1)sc1nnnn12,94.5%,81% (inactive),94.5% (inactive),79.9% (inactive),86.6% (inactive),-13.7% (inactive),100%,86.6%,-5.07% (inactive),1.97% (inactive)
